A selection: hits, their analogues and other compounds. The true share with any hit is near 3%.
Apaf1 inhib: blocks human Apaf-1 apoptosome activity | O14727 | reconstituted apoptosome caspase-3 activity, DEVD-Rh110 fluorescence | inhibition, % at 20 µM | 330,000 compounds, 0.71% hits | AID 489030; active means inhibition of at least 40% at 20 µM;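 further: plate controls were DMSO wells for no effect and DEVD-CHO caspase inhibitor wells for full effect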
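Assay system – apoptosome proteins · Medium – Hepes buffer, pH 7.5 · Also added – cytochrome c with DEVD-Rh110 · Timing – 30 min compound preincubation, 50 min activation, room temperature · Detection – Rh110 fluorescence, excitation 480 nm, emission 540 nm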
UBC13 polyUb: inhibitors of human UBC13 polyubiquitin chain formation; inhibition, % at 20 µM; AID 485273; TR-FRET; 330,000 compounds, 0.47% hits; in the data active means inhibition above about 45%, passing the limit was not always enough
Target sequence (P61088 whole entry, looked up): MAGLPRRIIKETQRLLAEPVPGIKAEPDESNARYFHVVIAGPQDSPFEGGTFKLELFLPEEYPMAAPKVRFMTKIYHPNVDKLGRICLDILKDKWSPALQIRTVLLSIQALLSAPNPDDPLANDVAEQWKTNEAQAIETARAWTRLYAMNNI
SENP6 inh: inhibitors of human SENP6 protease; Q9GZR1; Recombinant SENP6 catalytic domain, aminoluciferin luminescence; inhibition, % at 10 µM; 330,000 compounds, 1.8% hits;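 active means inhibition above about 50% at the single tested dose, limit read from the data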;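 further: plate controls were DMSO wells with enzyme for no effect and DMSO wells lacking enzyme for full effect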
SENP8 block-1: inhibitors of human SENP8 protease | Q96LD8 | purified SENP8, Z-RLRGG-aminoluciferin cleavage, luminescence | inhibition, % at 10 µM | 330,000 compounds, 1.2% hits | AID 2540; in the data active means inhibition above about 50%
Target sequence (Q96LD8 whole entry, looked up): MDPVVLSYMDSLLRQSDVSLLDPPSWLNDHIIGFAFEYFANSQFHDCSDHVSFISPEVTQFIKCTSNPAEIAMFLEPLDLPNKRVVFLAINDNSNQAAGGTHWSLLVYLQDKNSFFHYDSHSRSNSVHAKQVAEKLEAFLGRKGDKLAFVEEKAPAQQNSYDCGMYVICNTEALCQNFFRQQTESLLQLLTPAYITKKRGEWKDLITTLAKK
SENP7 inh: SENP7 protease inhibition | Q9BQF6 | inhibition, % at 5 µM | 330,000 compounds, 1.5% hits | recombinant SENP7, Z-RLRGG-aminoluciferin luminescence, 40 min | AID 434973;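 active means inhibition above about 50% at the single test dose, limit read from the data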;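 further: plate controls were DMSO with enzyme for no effect and no enzyme buffer wells for full effect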
SENP8 block-2: SENP8 (human) protease inhibition | Q96LD8 | recombinant SENP8, Nedd8 substrate fluorescence | inhibition, % at 20 µM | 360,000 compounds, 0.64% hits; in the data active means inhibition mostly above about 40%, no sharp cut-off; inactive means mostly below about 27%
Casp3 UBC13 ctr: inhibits human caspase-3 in UBC13 counter-screen; shares compounds with UBC13 polyUb; Recombinant caspase-3, Caspase-Glo 3/7 luminescence, 60 min; inhibition, % at 20 µM; 1,400 compounds, 4% hits; AID 488856;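 active means mean inhibition across replicates above about 26%, limit read from the data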;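 further: plate controls were DMSO with caspase-3 for no effect and DMSO wells lacking enzyme for full effect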
Target sequence (P42574 whole entry, looked up): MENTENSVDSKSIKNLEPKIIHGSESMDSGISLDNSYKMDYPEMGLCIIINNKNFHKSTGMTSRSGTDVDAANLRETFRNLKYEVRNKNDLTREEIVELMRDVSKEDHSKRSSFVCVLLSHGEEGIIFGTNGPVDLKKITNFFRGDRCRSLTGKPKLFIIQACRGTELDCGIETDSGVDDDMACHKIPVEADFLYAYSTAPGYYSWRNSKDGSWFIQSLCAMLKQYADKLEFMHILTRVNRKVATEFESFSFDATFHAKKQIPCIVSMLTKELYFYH
UBC13 confirm: confirmation of human UBC13 polyubiquitin inhibitors; inhibition, % at 10 µM; AID 488859; 1,400 compounds, 68% hits; shares compounds with UBC13 polyUb; UBC13 polyubiquitination, TR-FRET, biochemical; in the data active means inhibition above about 45%
Apaf-1 inh conf2: Apaf-1 inhibition, single-dose confirmed | 1,800 compounds, 25% hits | reconstituted apoptosome, caspase-3 DEVD-Rh110 fluorescence | inhibition, % at 20 µM | shares compounds with Apaf1 inhib;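 active means mean inhibition of at least 40% at 20 µM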;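 further: plate controls were DMSO wells for no effect and DEVD-CHO caspase inhibitor control wells for full effect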
Rh110 quench: Rh110 signal interference in Apaf-1 inhibitor counter-screen. shares compounds with Apaf1 inhib. Rh110 fluorescence interference, quenched caspase reaction. activation (fluorescence interference), % at 20 µM. 1,800 tested, under 10 active. AID 504615;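 active means signal rise of 40% or more at 20 µM, treated as a fluorescence artifact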
Fluor interf inh: counter-screen for Apaf-1 inhibitors: fluorescence interference, dose response; fluorescence interference counterscreen, Apaf-1 assay format; AID 588538; 460 tested, under 10 active; IC50, µM; shares compounds with Apaf1 inhib; call rule not given here
Starred values were filed as active, the others as inactive; u = inconclusive; x = no result given; ! = a repeat was not active.

SMILES	Apaf1 inhib	UBC13 polyUb	SENP6 inh	SENP8 block-1	SENP7 inh	SENP8 block-2	Casp3 UBC13 ctr	UBC13 confirm	Apaf-1 inh conf2	Rh110 quench	others
Cc1cccc(C)c1-n1nnnc1C1c2ccccc2C(=O)N1CCc1ccc(O)cc1 (centres undefined)	x	x	x	x	x	19	x	x	x	x
CN(C)CCOc1ccc(-c2c(-c3ccsc3)sc3ccccc23)cc1	71*	78*	-5	-2	2	8	0	74*	24	13
Cn1cc(-c2coc3c(C(=O)NCc4cccc(Cl)c4)cccc23)cn1	x	x	x	x	x	-1	x	x	x	x
O=c1[nH]c2cc3ccccc3cc2nc1-c1nnnn1C1CCCC1	x	x	x	x	x	24	x	x	x	x
CCNC(=S)N/N=C1\CCCCc2ccccc21	6	10	7	-6	-1	19	x	x	x	x
Cc1cc(C)c2c(CN3CCN(c4ccccc4F)CC3)cc(=O)oc2c1	x	x	x	x	x	11	x	x	x	x
Cc1ccnc(NCc2cc(Cl)ccc2O)c1	x	x	x	x	x	18	x	x	x	x
CCOC(=O)C1=C(COCCN)NC(C)=C(C(=O)OC)C1c1ccccc1Cl (centres undefined)	49*!	61*!	7	-8	1	-406	3	37	8	-10
CCCCCCCCCCC[N+](C)(C)CC/C=C1/c2ccccc2Sc2ccc(Cl)cc21	75*	106*	-16	-9	0	8	3	118*	88*	28	Fluor interf inh=>100
CN1Cc2c(N3CCOCC3)nc3sc(C(=O)c4ccc(Br)cc4)c(N)c3c2CC1(C)C	56*	51*	10	-3	8	-18	0	85*	62*	5	Fluor interf inh=>100
CCCS(=O)(=O)NC(=O)C1(C)CCCN(C(=O)/C=C/c2ccccc2)C1 (centres undefined)	x	x	x	x	x	16	x	x	x	x
Cc1ccc([C@H]2N[C@]3(CCCN(Cc4ccc(Br)cc4)C3=O)[C@H]3C(=O)N(Cc4ccccc4)C(=O)[C@@H]23)cc1	x	x	x	x	x	12	x	x	x	x
Cc1cccc(-c2noc(-c3csc([C@@H]4C[C@H](O)[C@@H](CO)O4)n3)n2)c1	x	x	x	x	x	16	x	x	x	x
CC(C)COCC(CN(Cc1ccccc1)c1ccccc1)N1CCCC1 (centres undefined)	49*	49*	-26	-7	-5	13	2	40	12	16
Cc1ccc(NC(=O)C2(C)CCN2C(=O)CC(c2ccccc2)c2ccccc2)cc1 (centres undefined)	x	x	x	x	x	10	x	x	x	x
CC(C)[C@H](CN1CCC[C@H]1CN1C(N)=NC[C@@H]1Cc1ccccc1)N1C[C@@H](Cc2ccccc2)N(CCc2ccc(Cl)c(Cl)c2)C1=N	82*	75*	-20	-14	-2	9	3	76*	40	8
Cc1[nH]n(-c2ccccc2)c(=O)c1C(c1ccccc1[N+](=O)[O-])C(C#N)C#N (centres undefined)	10	-7	9	-2	9	-12	x	x	x	x
CC(C)C[C@H]1CN=C(Nc2ccccc2)N1CC1CCC(C(C)(C)C)CC1 (some centres undefined)	56*	87*	-5	-3	-1	34	-2	73*	23	14
CCCCCCCCCCCCCCCC[N+](C)(C)CCN(Cc1ccc(OC)cc1)c1ncccn1	98*	119*	-67	-31	11	6	0	124*	92*	30	Fluor interf inh=>100
COc1ccccc1C#CC1=CC(=O)C[C@H](c2ccc(F)cc2)C1	x	x	x	x	x	-68	x	x	x	x
CN1CCN(C(=O)c2ccc(Cc3cn(C)c4ccccc34)nc2)CC1	x	x	x	x	x	-3	x	x	x	x
CC(C)(C)Cc1c(-c2cccc(Cl)c2)nc2ccc(Br)cn12	x	x	x	x	x	-8	x	x	x	x
COc1ccc(C[C@H]2CN3C(=NC[C@@H]3Cc3ccccc3)N2CCNC(=O)c2ccc(C)c(Br)c2)cc1	65*	88*	-9	-11	-4	22	1	56*	34	-17
CCC[C@@H](CN1CCC[C@H]1CN1C(N)=NC[C@@H]1Cc1ccccc1)N1C[C@@H]([C@H](C)CC)N(CCc2ccc(Cl)c(Cl)c2)C1=N	67*	74*	-18	-10	-8	22	0	74*	9	2
C=CCn1c(NC(=O)c2ccc(C)cc2)nc2ccccc21	0	46*	-20	-12	4	-48	-8	u	x	x
SMILES	Apaf1 inhib	UBC13 polyUb	SENP6 inh	SENP8 block-1	SENP7 inh	SENP8 block-2	Casp3 UBC13 ctr	UBC13 confirm	Apaf-1 inh conf2	Rh110 quench	others
Cc1ccc(S(=O)(=O)NN=C2CCN(Cc3ccccc3)CC2)cc1	1	4	9	0	-6	6	x	x	x	x
CCc1ccc(OCC(O)CN2CCC(CN3C(=O)c4cccc5cccc(c45)C3=O)CC2)cc1 (centres undefined)	42*	61*	0	-9	-8	-156	4	65*	13	-10
CCCCCCCCCCCCCCCC[n+]1ccc(C(N)=O)cc1	73*	89*	-17	3	8	14	-3	99*	53*	8	Fluor interf inh=>100
Cc1ccc2nc(N(CCCN(C)C)C(=O)c3ccc(S(=O)(=O)N4CCc5ccccc5C4)cc3)sc2c1	53*	78*	-2	1	-3	7	-6	110*	20	7
O=C(Nc1ccccc1Cl)c1cc(C2CCCCN2C(=O)c2cccs2)on1 (centres undefined)	x	x	x	x	x	13	x	x	x	x
Oc1ccccc1CNc1ccc2c(c1)OCCO2	-10	4	12	4	11	11	x	x	x	x

High-throughput results (PubChem BioAssay)
